In data set [1] the test system is Mus musculus. In words: Antiarthritic activity in DBA/1J mouse collagen-induced arthritis model assessed as loss of body weight at 30 mg/kg, ip administered every morning for 1 week measured during compound dosing. The format is functional, organism-based.
The test system of another data set is MV4-11. Briefly: Cell cycle arrest in human MV4-11 cells at 50 nM to 1 uM after 24 hrs by propidium iodide staining-based flow cytometric method. The data set is classed as functional. Put shortly:
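Cells were stained with propidium iodide and analysed by flow cytometry for cell-cycle distribution and the subG1 fraction (fragmented DNA). Representative of at least two independent experiments.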

The target in the next data set is T1, Histone deacetylase 11 (Homo sapiens, UniProt Q96DB2).
T1 sequence (Q96DB2 whole entry): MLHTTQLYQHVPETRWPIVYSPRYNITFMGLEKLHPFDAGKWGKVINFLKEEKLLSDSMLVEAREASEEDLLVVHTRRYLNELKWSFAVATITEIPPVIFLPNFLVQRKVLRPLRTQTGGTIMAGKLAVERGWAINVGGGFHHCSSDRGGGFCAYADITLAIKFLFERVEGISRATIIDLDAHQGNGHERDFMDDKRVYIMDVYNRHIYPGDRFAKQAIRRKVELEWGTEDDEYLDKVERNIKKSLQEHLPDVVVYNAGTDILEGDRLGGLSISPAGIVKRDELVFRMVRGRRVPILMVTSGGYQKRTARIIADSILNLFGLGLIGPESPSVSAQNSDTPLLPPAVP
In words: Inhibition of recombinant human N-terminal His-tagged HDAC11 (1 to 347 residues) expressed in baculovirus-infected insect cells using RHKK(Ac)AMC as substrate by fluorimeter.

The target of data set [2] is Histone deacetylase 3/Nuclear receptor corepressor 2 (HDAC3/NCoR2) (Homo sapiens, UniProt O15379). Briefly: biochemical. The data set is classed as cell-based.
The test system of data set [3] is Mus musculus. Briefly: Toxicity in DBA/1J mouse collagen-induced arthritis model assessed as effect on white blood cell count at 30 mg/kg, ip administered every morning for 12 to 14 days measured post last dose relative to vehicle-treated control. The data set is classed as organism-based. The conditions noted are these: in vivo.
The target in the next data set is Histone deacetylase 5 (Homo sapiens, UniProt Q9UQL6). In words: Inhibition of recombinant human C-terminal His-tagged HDAC5 (656 to 1122 residues) expressed in baculovirus-infected insect cells using Boc-Lys(TFA)-AMC as substrate after 60 mins by fluorimeter.
In data set [4] the test system is Mus musculus. Briefly: Antiarthritic activity in DBA/1J mouse collagen-induced arthritis model assessed as decrease in degradation of cartilage at 30 mg/kg, ip administered every morning for 12 to 14 days. The data set is classed as functional, organism-based. Put shortly:
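Collagen type II-induced arthritis in mice, treated at 30 mg/kg versus vehicle. Arthritic paws were assessed histologically for synovial inflammation, cellular invasion, cartilage degradation and bone erosion.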

Calls of active or inactive are those of the source. No cut-off for these calls is given here.

Chain of Histone deacetylase 5 (Q9UQL6 whole entry, the tested form may be a part): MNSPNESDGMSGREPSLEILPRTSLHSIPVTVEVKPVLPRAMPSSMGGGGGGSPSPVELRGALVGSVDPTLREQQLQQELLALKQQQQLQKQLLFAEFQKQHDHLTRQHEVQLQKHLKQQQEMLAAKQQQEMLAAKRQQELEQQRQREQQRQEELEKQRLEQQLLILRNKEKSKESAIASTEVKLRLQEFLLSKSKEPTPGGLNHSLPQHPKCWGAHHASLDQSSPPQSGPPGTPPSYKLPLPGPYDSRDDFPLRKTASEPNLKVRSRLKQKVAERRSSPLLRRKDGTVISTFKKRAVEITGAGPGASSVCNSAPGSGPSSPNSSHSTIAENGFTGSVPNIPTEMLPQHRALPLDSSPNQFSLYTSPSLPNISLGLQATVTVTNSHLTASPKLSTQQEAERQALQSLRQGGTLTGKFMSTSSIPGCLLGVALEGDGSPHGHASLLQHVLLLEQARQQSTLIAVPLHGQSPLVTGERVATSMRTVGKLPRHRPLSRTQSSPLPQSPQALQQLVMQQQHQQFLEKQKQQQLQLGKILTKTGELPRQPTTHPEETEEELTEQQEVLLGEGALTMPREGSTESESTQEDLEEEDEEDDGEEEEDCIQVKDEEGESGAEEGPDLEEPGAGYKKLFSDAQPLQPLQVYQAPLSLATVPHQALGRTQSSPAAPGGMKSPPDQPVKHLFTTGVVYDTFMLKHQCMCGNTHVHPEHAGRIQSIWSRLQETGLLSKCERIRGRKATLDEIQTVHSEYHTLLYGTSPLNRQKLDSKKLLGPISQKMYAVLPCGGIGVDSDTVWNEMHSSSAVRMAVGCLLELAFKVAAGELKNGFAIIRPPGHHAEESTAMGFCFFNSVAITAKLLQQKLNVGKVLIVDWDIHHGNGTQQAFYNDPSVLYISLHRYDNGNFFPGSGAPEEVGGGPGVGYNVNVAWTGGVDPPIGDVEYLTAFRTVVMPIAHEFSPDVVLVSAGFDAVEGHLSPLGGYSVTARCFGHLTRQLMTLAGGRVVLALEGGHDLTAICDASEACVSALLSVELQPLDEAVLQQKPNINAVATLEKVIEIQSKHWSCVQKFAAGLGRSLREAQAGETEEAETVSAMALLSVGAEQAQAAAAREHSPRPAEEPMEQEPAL
Chain of Histone deacetylase 3/Nuclear receptor corepressor 2 (HDAC3/NCoR2) (O15379 whole entry): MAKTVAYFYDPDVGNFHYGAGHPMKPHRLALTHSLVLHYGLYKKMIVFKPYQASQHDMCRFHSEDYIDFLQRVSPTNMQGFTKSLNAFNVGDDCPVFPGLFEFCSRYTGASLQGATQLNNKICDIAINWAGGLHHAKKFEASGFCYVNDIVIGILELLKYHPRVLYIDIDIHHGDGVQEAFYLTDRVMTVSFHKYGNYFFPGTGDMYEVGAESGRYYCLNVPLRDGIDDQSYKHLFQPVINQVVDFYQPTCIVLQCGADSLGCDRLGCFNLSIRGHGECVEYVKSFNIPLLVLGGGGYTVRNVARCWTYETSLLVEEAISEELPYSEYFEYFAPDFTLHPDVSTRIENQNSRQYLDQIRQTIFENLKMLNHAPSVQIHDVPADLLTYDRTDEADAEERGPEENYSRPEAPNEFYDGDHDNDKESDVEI
Chain of Histone deacetylase 3/Nuclear receptor corepressor 2 (HDAC3/NCoR2) (Q9Y618 whole entry, further chain): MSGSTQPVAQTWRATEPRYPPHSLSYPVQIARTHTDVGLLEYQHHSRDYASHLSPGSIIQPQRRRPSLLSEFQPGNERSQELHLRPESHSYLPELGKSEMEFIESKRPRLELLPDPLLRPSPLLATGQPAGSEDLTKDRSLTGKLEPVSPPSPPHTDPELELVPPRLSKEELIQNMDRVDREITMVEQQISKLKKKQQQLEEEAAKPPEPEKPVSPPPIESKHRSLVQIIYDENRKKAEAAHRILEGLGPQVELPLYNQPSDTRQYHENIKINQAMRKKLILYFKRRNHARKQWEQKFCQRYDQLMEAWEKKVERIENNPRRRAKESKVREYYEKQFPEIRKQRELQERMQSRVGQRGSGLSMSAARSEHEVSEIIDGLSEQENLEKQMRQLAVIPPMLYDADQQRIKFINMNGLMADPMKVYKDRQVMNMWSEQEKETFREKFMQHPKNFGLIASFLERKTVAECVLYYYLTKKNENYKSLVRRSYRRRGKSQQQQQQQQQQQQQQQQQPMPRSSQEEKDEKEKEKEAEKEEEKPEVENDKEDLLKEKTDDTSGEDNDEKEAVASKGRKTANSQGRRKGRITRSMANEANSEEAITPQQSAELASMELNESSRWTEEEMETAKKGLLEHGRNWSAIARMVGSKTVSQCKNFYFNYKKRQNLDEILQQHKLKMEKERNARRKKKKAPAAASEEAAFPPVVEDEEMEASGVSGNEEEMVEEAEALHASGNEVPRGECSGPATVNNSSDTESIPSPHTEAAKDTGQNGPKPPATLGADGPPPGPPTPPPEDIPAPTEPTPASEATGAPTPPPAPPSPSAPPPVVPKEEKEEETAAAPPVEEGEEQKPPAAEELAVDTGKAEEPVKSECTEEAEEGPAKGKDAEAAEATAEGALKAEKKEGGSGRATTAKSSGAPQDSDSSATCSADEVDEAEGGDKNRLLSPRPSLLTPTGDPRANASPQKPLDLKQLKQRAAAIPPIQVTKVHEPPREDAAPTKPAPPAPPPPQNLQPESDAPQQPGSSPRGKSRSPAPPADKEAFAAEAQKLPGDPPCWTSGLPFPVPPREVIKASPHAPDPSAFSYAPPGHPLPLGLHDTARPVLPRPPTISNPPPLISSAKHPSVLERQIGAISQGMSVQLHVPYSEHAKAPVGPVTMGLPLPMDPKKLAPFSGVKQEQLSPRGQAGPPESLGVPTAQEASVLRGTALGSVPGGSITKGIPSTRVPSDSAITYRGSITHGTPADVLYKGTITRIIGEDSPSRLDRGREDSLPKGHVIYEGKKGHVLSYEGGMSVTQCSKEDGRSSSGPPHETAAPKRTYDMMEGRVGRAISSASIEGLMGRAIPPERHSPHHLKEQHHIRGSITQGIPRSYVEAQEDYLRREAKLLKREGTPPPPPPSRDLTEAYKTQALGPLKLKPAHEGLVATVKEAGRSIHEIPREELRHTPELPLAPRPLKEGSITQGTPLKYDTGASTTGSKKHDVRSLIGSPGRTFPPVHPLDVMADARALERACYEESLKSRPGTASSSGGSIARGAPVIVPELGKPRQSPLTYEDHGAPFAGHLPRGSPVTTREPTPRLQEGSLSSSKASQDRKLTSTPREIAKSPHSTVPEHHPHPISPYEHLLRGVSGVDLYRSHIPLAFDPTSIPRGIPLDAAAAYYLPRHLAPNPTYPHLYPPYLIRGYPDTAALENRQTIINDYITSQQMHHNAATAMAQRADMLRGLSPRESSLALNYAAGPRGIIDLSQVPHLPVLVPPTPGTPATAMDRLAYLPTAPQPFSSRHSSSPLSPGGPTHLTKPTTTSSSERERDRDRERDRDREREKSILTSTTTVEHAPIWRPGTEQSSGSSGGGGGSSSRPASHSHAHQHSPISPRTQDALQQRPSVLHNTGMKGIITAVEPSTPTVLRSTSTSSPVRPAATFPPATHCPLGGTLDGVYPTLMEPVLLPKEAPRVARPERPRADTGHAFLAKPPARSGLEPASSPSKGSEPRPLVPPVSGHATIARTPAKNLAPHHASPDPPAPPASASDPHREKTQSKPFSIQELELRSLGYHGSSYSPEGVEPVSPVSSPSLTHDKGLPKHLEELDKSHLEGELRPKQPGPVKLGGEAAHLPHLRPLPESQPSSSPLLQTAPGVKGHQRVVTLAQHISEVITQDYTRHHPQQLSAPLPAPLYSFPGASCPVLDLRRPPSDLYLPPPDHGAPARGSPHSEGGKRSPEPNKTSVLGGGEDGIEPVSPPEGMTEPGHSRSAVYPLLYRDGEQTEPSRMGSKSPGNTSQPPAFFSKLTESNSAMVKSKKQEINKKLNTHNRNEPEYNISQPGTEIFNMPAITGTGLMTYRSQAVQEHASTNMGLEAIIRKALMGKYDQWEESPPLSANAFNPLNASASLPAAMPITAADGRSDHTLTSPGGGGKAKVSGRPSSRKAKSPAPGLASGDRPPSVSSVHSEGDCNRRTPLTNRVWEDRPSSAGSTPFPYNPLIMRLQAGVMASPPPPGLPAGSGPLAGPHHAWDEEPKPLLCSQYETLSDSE

Regarding `CN1C(=O)C2CN(Cc3c2c2ccccc2n3Cc2ccc(C(=O)NO)cc2)C1=O` (configuration not stated), the outcome in the data set on Mus musculus [1] and in the data set on Mus musculus [4] was Active. Also, the outcome in the data set with MV4-11 was inactive. Moreover, the results for the Ki (at Histone deacetylase 11; in data set [2]; on Histone deacetylase 5) were 495 nM, 306 nM and 701 nM, respectively. For the same molecule, the Activity entry with Mus musculus [3] is recorded as “Non-Toxic”.

One may read the Ki as a dissociation constant, usually derived from enzyme kinetics or from competition with a known ligand.

The values above are taken from ChEMBL document CHEMBL4043295, “Marbostat-100 Defines a New Class of Potent and Selective Antiinflammatory and Antirheumatic Histone Deacetylase 6 Inhibitors” (J Med Chem, 2018).
